Experimental data reported in ChEMBL document CHEMBL3826935, “Synthesis and Pharmacology of (Pyridin-2-yl)methanol Derivatives as Novel and Selective Transient Receptor Potential Vanilloid 3 Antagonists” (J Med Chem, 2016).

How the values were obtained:
[1] = biological target: T1, Transient receptor potential cation channel subfamily V member 3 (Homo sapiens) (UniProt Q8NET8); assay: Antagonist activity at human TRPV3 expressed in recombinant HEK293 cells assessed as inhibition of 2-APB induced calcium flux by FLIPR analysis; assay type: cell-based
T1 sequence (whole entry): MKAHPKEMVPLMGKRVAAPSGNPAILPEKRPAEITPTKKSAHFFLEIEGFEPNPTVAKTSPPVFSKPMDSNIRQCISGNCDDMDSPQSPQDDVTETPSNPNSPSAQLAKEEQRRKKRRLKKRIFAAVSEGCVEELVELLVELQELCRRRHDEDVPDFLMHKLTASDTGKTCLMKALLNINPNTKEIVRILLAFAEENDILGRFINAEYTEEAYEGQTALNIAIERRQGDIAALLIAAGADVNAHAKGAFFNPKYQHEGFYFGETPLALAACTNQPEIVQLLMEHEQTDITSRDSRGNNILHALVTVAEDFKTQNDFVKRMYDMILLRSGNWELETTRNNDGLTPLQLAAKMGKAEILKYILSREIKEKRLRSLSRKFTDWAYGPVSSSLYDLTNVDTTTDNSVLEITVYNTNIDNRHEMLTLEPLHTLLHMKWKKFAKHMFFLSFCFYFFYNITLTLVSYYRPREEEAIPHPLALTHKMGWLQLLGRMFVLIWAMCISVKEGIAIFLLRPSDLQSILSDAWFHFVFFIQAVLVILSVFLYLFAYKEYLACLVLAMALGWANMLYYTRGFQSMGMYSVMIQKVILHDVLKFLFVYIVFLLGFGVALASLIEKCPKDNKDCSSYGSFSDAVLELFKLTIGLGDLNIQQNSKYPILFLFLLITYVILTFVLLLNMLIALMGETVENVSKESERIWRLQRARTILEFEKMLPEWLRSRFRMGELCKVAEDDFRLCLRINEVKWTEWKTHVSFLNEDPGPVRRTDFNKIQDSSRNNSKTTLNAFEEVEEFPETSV
How it was run: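 HEK293 cells stably expressing human TRPV3 (I25V variant), plated the day before in DMEM + 10% FBS at 37 °C, 5% CO2. Calcium 4 dye loaded in Ca/Mg-free HEPES D-PBS pH 7.4 for 1–2 h at room temperature. Compound dilutions added with 3 min baseline, then 2-APB at 60 µM final; Ca2+ flux read 3 min on FLIPR. Kb from at least duplicates, averaged across independent runs.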

Liver microsome [2] = assay: Unbound intrinsic clearance in rat liver microsomes after 5 hrs by LC-MS/MS analysis; assay type: ADME
How it was run: (§1)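 Microsomal stability run in an automated high-throughput plate format. Intrinsic clearance corrected for nonspecific microsomal binding using measured unbound fraction (fu,mic), reported as unbound Clint in L/h/kg.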

Liver microsome [3] = assay: Unbound intrinsic clearance in human liver microsomes after 5 hrs by LC-MS/MS analysis; assay type: ADME; how it was run: as §1
Rattus norvegicus [4] = species: Rattus norvegicus; assay: Cardiotoxicity in rat assessed as increase in mean arterial pressure; assay type: toxicity, organism-based, Artery; conditions: in vivo
Rattus norvegicus [5] = species: Rattus norvegicus; assay: Cardiotoxicity in rat assessed as increase in cardiac contractility at plasma concentration of 4.7 ug/ml; assay type: toxicity, organism-based
[6] = biological target: T2, Nuclear receptor subfamily 1 group I member 2 (Homo sapiens, UniProt O75469); assay: Activation of human PXR; assay type: ADME; conditions: human
T2 sequence (O75469 whole entry): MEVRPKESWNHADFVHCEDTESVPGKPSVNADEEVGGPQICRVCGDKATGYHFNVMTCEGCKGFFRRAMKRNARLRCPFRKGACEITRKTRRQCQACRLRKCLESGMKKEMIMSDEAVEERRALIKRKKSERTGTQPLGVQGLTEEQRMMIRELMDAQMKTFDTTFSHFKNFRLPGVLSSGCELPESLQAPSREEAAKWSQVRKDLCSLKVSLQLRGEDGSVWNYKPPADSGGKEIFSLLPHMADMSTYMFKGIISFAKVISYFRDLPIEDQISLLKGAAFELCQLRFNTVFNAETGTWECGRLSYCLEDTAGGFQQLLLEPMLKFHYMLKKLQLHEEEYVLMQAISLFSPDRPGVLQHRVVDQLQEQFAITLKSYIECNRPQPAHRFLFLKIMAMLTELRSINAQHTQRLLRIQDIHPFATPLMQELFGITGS

| SMILES | Kb [1] | CL free (Liver microsome [2]) | CL free (Liver microsome [3]) | Activity (Rattus norvegicus [4]) | Activity (Rattus norvegicus [5]) | Activity [6] |
| --- | --- | --- | --- | --- | --- | --- |
| O[C@@]1(c2ccccn2)CC[C@@H](c2ccc(C(F)(F)F)cc2)C1 | 240 nM | 2520 mL/min/kg | 150 mL/min/kg |  |  |  |
| C[C@]1(O)C[C@@](c2cc(C(F)(F)F)ccn2)([C@H](O)c2ccccn2)C1 | 730 nM | 120 mL/min/kg | 33 mL/min/kg | Non-toxic | Non-toxic | Not Active |
| O[C@H](c1ccccn1)[C@]1(c2cccc(OC(F)(F)F)c2)C[C@H](O)C1 | 40 nM | 120 mL/min/kg | 150 mL/min/kg | Non-toxic | Non-toxic | Not Active |
| C[C@]1(O)C[C@](c2cccc(C(F)(F)F)c2)([C@H](O)c2ccccn2)C1 | 1550 nM | 67 mL/min/kg | 33 mL/min/kg | Non-toxic | Non-toxic | Not Active |
| OC(c1ccccn1)C1(c2ccccc2OC(F)(F)F)CCC1 (racemic) | 550 nM | 1830 mL/min/kg | 1230 mL/min/kg |  |  |  |
| O[C@H](c1ccccn1)C1(c2cccc(OC(F)(F)F)c2)CCC1 | 80 nM | 1720 mL/min/kg | 2220 mL/min/kg |  |  |  |
| O[C@H](c1ccccn1)[C@@]1(c2ccc(Cl)c(Cl)c2)CCCO1 | 43 nM | 2980 mL/min/kg | 383 mL/min/kg |  |  |  |
| O[C@H](c1ncccn1)C1(c2ccc(Cl)c(Cl)c2)CCC1 | 370 nM | 833 mL/min/kg | 267 mL/min/kg |  |  |  |
| O[C@H](c1ccccn1)[C@]1(c2cccc(C(F)(F)F)c2)C[C@H](O)C1 | 90 nM | 183 mL/min/kg | 130 mL/min/kg | Non-toxic | Non-toxic | Not Active |
| O[C@H](c1ccccn1)[C@]1(c2ccc(C(F)(F)F)cc2)C[C@H](O)C1 | 2240 nM | 50 mL/min/kg | 50 mL/min/kg | Non-toxic | Non-toxic | Not Active |
| C[C@]1(O)C[C@@](c2cccc(OC(F)(F)F)c2)([C@H](O)c2ccccn2)C1 | 280 nM | 200 mL/min/kg | 167 mL/min/kg | Non-toxic | Non-toxic | Not Active |
| C[C@]1(O)C[C@](c2cccc(OC(F)(F)F)c2)([C@H](O)c2ccccn2)C1 | 1310 nM | 50 mL/min/kg | 120 mL/min/kg | Non-toxic | Non-toxic | Not Active |
| OC(c1ncccc1F)C1(c2ccc(Cl)c(Cl)c2)CCC1 (racemic) | 610 nM | 3000 mL/min/kg | 833 mL/min/kg |  |  |  |
| O[C@@]1(c2ccccn2)CC[C@H](c2ccc(C(F)(F)F)cc2)C1 | 610 nM | 350 mL/min/kg | 400 mL/min/kg |  |  |  |
| O[C@H](c1ccccn1)[C@]1(c2ccc(Cl)c(Cl)c2)CCCO1 | 470 nM |  |  |  |  |  |
| O[C@H](c1ccccn1)[C@]1(c2cccc(C(F)(F)F)c2)C[C@@H](O)C1 | 210 nM | 100 mL/min/kg | 50 mL/min/kg | Non-toxic | Non-toxic | Not Active |
| C[C@]1(O)C[C@@](c2ccc(OC(F)(F)F)cc2)([C@@H](O)c2ccccn2)C1 | > 10400 nM | 100 mL/min/kg | 50 mL/min/kg | Non-toxic | Non-toxic | Not Active |
| O[C@H](c1ccccn1)[C@]1(c2ccc(Cl)c(Cl)c2)CCO1 | 150 nM | 50 mL/min/kg | 67 mL/min/kg |  |  |  |
| O[C@H](c1ccccn1)[C@]1(c2ccc(C(F)(F)F)cc2)C[C@@H](O)C1 | 1870 nM | 50 mL/min/kg | 33 mL/min/kg | Non-toxic | Non-toxic | Not Active |

| SMILES | Kb [1] | CL free (Liver microsome [2]) | CL free (Liver microsome [3]) | Activity (Rattus norvegicus [4]) | Activity (Rattus norvegicus [5]) | Activity [6] |
| --- | --- | --- | --- | --- | --- | --- |
| OC(c1cc(F)ccn1)C1(c2ccc(Cl)c(Cl)c2)CCC1 (racemic) | 640 nM | 3850 mL/min/kg | 533 mL/min/kg |  |  |  |
| C[C@]1(O)C[C@@](c2ccc(OC(F)(F)F)cc2)([C@H](O)c2ccccn2)C1 | 330 nM | 130 mL/min/kg | 67 mL/min/kg | Non-toxic | Non-toxic | Not Active |
| C[C@]1(c2ccc(OC(F)(F)F)cc2)C[C@@](O)(c2ccccn2)CO1 | 2460 nM | 150 mL/min/kg | 120 mL/min/kg |  |  |  |
| C[C@@]1(c2ccc(OC(F)(F)F)cc2)C[C@@](O)(c2ccccn2)CO1 (single isomer, unassigned) | 1120 nM | 333 mL/min/kg | 67 mL/min/kg |  |  |  |
| O[C@H](c1ccccn1)C1(c2ccc(OC(F)(F)F)cc2)CCC1 | 140 nM | 1050 mL/min/kg | 333 mL/min/kg |  |  |  |
| O[C@H](c1ccccn1)[C@]1(c2cc(C(F)(F)F)ccn2)C[C@H](O)C1 | 270 nM | 50 mL/min/kg | 33 mL/min/kg | Non-toxic | Non-toxic | Not Active |
| C[C@@]1(c2ccc(OC(F)(F)F)cc2)C[C@](O)(c2ccccn2)CO1 | 1710 nM | 383 mL/min/kg | 217 mL/min/kg |  |  |  |
| OC(c1ccccn1)C1(c2ccc(C(F)(F)F)cc2)CNC1 (stereo not given) | 6680 nM | 50 mL/min/kg | 33 mL/min/kg |  |  |  |
| O[C@]1(c2ccccn2)CC[C@@H](c2ccc(C(F)(F)F)cc2)C1 | 130 nM | 7670 mL/min/kg | 383 mL/min/kg |  |  |  |
| CC(O)(c1ccccn1)C1(c2ccc(Cl)c(Cl)c2)CCC1 (racemic) | 3400 nM | 6330 mL/min/kg | 1670 mL/min/kg |  |  |  |
| CN1CC(c2ccc(C(F)(F)F)cc2)(C(O)c2ccccn2)C1 (stereo not given) | 6630 nM | 120 mL/min/kg | 50 mL/min/kg |  |  |  |
| OC(c1ccccn1)C1(c2ccc(Cl)c(Cl)c2)COC1 (stereo not given) | 7370 nM | 417 mL/min/kg | 130 mL/min/kg |  |  |  |
| OC(c1ccccn1)C1(c2ccc(Cl)c(Cl)c2)CCOC1 (stereo not given) | 630 nM | 983 mL/min/kg | 417 mL/min/kg |  |  |  |
| OC(c1ccc(F)cn1)C1(c2ccc(Cl)c(Cl)c2)CCC1 (racemic) | 910 nM | 3170 mL/min/kg | 767 mL/min/kg |  |  |  |
| O[C@]1(c2ccccn2)CC[C@H](c2ccc(C(F)(F)F)cc2)C1 | 540 nM | 1430 mL/min/kg | 333 mL/min/kg |  |  |  |
| O[C@H](c1ccccn1)[C@@]1(c2ccc(Cl)c(Cl)c2)CCO1 | 380 nM | 1000 mL/min/kg | 217 mL/min/kg |  |  |  |
| OC(c1ncccn1)C1(c2ccc(OC(F)(F)F)cc2)CCC1 (racemic) | 1540 nM | 483 mL/min/kg | 100 mL/min/kg |  |  |  |
| O[C@H](c1ccccn1)C1(c2ccc(Cl)c(Cl)c2)CC(F)(F)C1 | 80 nM | 850 mL/min/kg | 250 mL/min/kg |  |  |  |
